The values below come from ChEMBL document CHEMBL1130393, “Antitumor agents. 178. Synthesis and biological evaluation of substituted 2-aryl-1,8-naphthyridin-4(1H)-ones as antitumor agents that inhibit tubulin polymerization” (J Med Chem, 1997).

For assay [1], the system named is Tumor Cell line. Description: In vitro antitumor activity against NCI 's human tumor cell lines. It counts as functional. In short, it runs like this:
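Tested in the NCI 60 human tumor cell line in vitro screen. […] The value is calculated from all cell lines tested, as an average log GI50.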

For assay [2], the target named is Tubulin (Bos taurus) (UniProt Q6B856+Q862L2+Q862F3). As to the kind of experiment: Inhibition of radiolabeled colchicine binding to tubulin. It counts as protein assay. Further details: concentration or dose not given beside the values. To be noted: concentration not given here. Summed up: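 Measured by DEAE-cellulose filter binding. The 0.1 mL mixture held bovine brain tubulin 1.0 µM, 1.0 M monosodium glutamate (pH 6.6), 1 mM MgCl2, 0.1 mM GTP, 5.0 µM [3H]colchicine, 5% DMSO and inhibitor at 5.0 µM. It was incubated 20 min at 37 °C, filtered through two DEAE-cellulose papers, washed with water and counted by liquid scintillation.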

The subject of assay [3] is Panel breast (Carcinoma cell lines). Description: log molar concentration required to cause total growth inhibition of breast tumor cell lines. It counts as functional. The settings on record: Homo sapiens, read-out: Log TGI (converted). In short, it runs like this:
(§1)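 TGI from the NCI 60 human tumor cell line in vitro screen: log of the molar drug concentration causing total growth inhibition, reported for the named cell panel.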

The subject of assay [4] is CAKI-1. As to the kind of experiment: in vitro antitumor activity against CAKI-1 tumor cell lines. It counts as functional. To be noted: Homo sapiens.
Assay [5] concerns Panel CNS (Carcinoma cell lines). As to the kind of experiment: log molar concentration required to cause total growth inhibition of CNS cancer cell lines. It counts as functional. To be noted: Homo sapiens, read-out: Log TGI (converted). Summed up:
as §1

The subject of assay [6] is Panel colon (Carcinoma cell lines). As to the kind of experiment: log molar concentration required to cause total growth inhibition of colon tumor cell lines. It counts as functional. The settings on record: Homo sapiens, read-out: Log TGI (converted). In short, it runs like this: as §1
In assay [7] the test system is HCT-116. Description: in vitro antitumor activity against HCT116 tumor cell lines. It counts as functional. The settings on record: Homo sapiens.
Assay [8] deals with HL-60. Description: in vitro antitumor activity against HL-60(TB) tumor cell lines. The settings on record: Homo sapiens. It counts as functional.
Assay [9] has as its system Tumor Cell line. Description: in vitro antitumor activity against NCI 's human tumor cell lines. To be noted: read-out: Average log GI50 (converted). It counts as functional. Summed up:
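NCI in vitro screen of 60 human tumor cell lines. […] The value is calculated from all cell lines tested.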

Assay [10] relates to MDA-MB-435. Description: in vitro antitumor activity against MAD-MB-435NCI 's human tumor cell lines. It counts as functional.
For assay [11], the system named is Tumor Cell line. Description: log molar concentration required to cause total growth inhibition of leukemic tumor cell lines. It counts as functional. The settings on record: Homo sapiens, read-out: Log TGI (converted). In short, it runs like this: as §1
The subject of assay [12] is MDA-N. As to the kind of experiment: in vitro antitumor activity against MDA-N tumor cell lines. It counts as functional. To be noted: Homo sapiens.
Assay [13] has as its system Melanoma tumor cell line. Description: log molar concentration required to cause total growth inhibition of melanomic tumor cell lines. It counts as functional. To be noted: Homo sapiens, read-out: Log TGI (converted). Summed up: as §1
For assay [14], the system named is NCI-H460. As to the kind of experiment: in vitro antitumor activity against NCI-H460 tumor cell lines. To be noted: Homo sapiens. It counts as functional.
Assay [15] deals with OVCAR-3. Description: in vitro antitumor activity against OVCAR-3 tumor cell lines. It counts as functional. To be noted: Homo sapiens.
The subject of assay [16] is NSCLC. As to the kind of experiment: log molar concentration required to cause total growth inhibition of non-small cell lung tumor cell lines. It counts as functional. The settings on record: Homo sapiens, read-out: Log TGI (converted). Summed up: as §1
Assay [17] deals with PC-3. As to the kind of experiment: in vitro antitumor activity against PC-3 tumor cell lines. It counts as functional. The settings on record: Homo sapiens.
In assay [18] the test system is Panel prostate (Carcinoma cell lines). Description: log molar concentration required to cause total growth inhibition of prostate tumor cell lines. It counts as functional. The settings on record: Homo sapiens, read-out: Log TGI (converted). In short, it runs like this: as §1
The test system of assay [19] is Panel renal (Carcinoma cell lines). As to the kind of experiment: log molar concentration required to cause total growth inhibition of renal tumor cell lines. It counts as functional. To be noted: Homo sapiens, read-out: Log TGI (converted). In short, it runs like this: as §1
The test system of assay [20] is SF-295. Description: in vitro antitumor activity against SF-295 tumor cell lines. It counts as functional. To be noted: Homo sapiens.
The subject of assay [21] is SK-MEL-5. As to the kind of experiment: in vitro antitumor activity against SK-MEL-5 tumor cell lines. It counts as functional. To be noted: Homo sapiens.
For assay [22], the system named is U-251. As to the kind of experiment: in vitro antitumor activity against U-251 tumor cell lines. The settings on record: Homo sapiens. It counts as functional.
Assay [23] addresses Tubulin (Bos taurus, UniProt Q6B856+Q862L2+Q862F3). As to the kind of experiment: Inhibition of tubulin polymerization. It counts as functional.
Assay [24] relates to Tumor Cell line. Description: log molar concentration required to cause total growth inhibition of NCI 's human tumor cell lines. The settings on record: read-out: Log TGI (converted). It counts as functional. In short, it runs like this:
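NCI 60 human tumor cell line in vitro screen. TGI is the log molar concentration giving total growth inhibition, calculated from all cell lines tested.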

The test system of assay [25] is Panel ovarian (Carcinoma cell lines). Description: log molar concentration required to cause total growth inhibition of ovarian tumor cell lines. It counts as functional. The settings on record: Homo sapiens, read-out: Log TGI (converted). Summed up:
as §1

Consider `COc1cc([C@@H]2c3cc4c(cc3[C@H](O)[C@H]3COC(=O)[C@H]23)OCO4)cc(OC)c1OC` [PODOFILOX], for which the “average log GI50” value in assay [1] is on record as -7.54 M. In assay [2], this molecule showed an inhibition of 76%.
Consider `Oc1cc(-c2cccc(Cl)c2)nc2ncccc12`, for which the TGI in [3] is 1170 nM; in assay [5], 16600 nM; in [6], 16200 nM; in [11] it was 38900 nM; in [13] it was 97700 nM; in assay [16], 85100 nM. Also, the TGI in assay [18] was 2630 nM; in assay [19] it was 49000 nM; in assay [24], 24000 nM; in assay [25], 31600 nM. For the same molecule, the GI50 in assay [4] is 56.2 nM; in assay [7], 28.8 nM; in [8], 10.5 nM; in assay [9], 229 nM; in assay [10], < 10 nM; in assay [12], 17.4 nM. Further, the GI50 in assay [14] was 87.1 nM; in assay [15] it was 45.7 nM; in assay [17], 22.4 nM; in assay [20], 63.1 nM; in assay [21] it was 52.5 nM; in assay [22], 145 nM. In assay [23], this molecule showed an IC50 of 1500 nM.
